Source: ChEMBL document CHEMBL3085645, “Design, synthesis and biological evaluation of phosphorodiamidate prodrugs of antiviral and anticancer nucleosides” (Eur J Med Chem, 2013)

Experiments:
L1210 [1] = assay: Cytostatic activity against thymidine kinase-deficient mouse L1210 cells assessed as growth inhibition after 2 days by particle counting analysis; format: functional, cell-based; conditions: L1210, 48 h
In short: (§1)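 Tumor cells seeded and exposed to a range of compound concentrations. Cell number counted with a particle counter after 2 days (L1210, L1210/TK) or 3 days (CEM, CEM/TK, HeLa, HeLa TK, Caco-2, Colo-320).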

L1210 [2] = assay: Cytostatic activity against mouse L1210 cells assessed as growth inhibition after 2 days by particle counting analysis; format: functional, cell-based; conditions: L1210, 48 h; in short: as §1
CCRF-CEM [3] = assay: Cytostatic activity against thymidine kinase-deficient human CEM cells assessed as growth inhibition after 3 days by particle counting analysis; format: functional, cell-based; conditions: 72 h; in short: as §1
CCRF-CEM [4] = assay: Cytostatic activity against human CEM cells assessed as growth inhibition after 3 days by particle counting analysis; format: functional, cell-based; conditions: 72 h; in short: as §1
HeLa [5] = assay: Cytostatic activity against human HeLa cells assessed as growth inhibition after 3 days by particle counting analysis; format: functional, cell-based; conditions: 72 h; in short: as §1
COLO 320 = assay: Cytostatic activity against human COLO320 cells assessed as growth inhibition after 3 days by particle counting analysis; format: functional, cell-based; conditions: COLO 320, 72 h; in short: as §1
Caco-2 = assay: Cytostatic activity against human Caco2 cells assessed as growth inhibition after 3 days by particle counting analysis; format: functional, cell-based; conditions: Caco-2, 72 h; in short: as §1
HeLa [6] = assay: Cytostatic activity against thymidine kinase-deficient human HeLa cells assessed as growth inhibition after 3 days by particle counting analysis; format: functional, cell-based; conditions: 72 h; in short: as §1
Hepatitis C virus = assay: Antiviral activity against Hepatitis C virus genotype 1b infected in human HuH7 cells assessed as inhibition of viral replication; format: functional, organism-based, Hepacivirus hominis; conditions: Huh-7, read-out: EC50
Huh-7 = assay: Cytotoxicity against human HuH7 cells; format: cell-based; conditions: human, huh-7; read-out: CC50
[7] = test system: Human immunodeficiency virus 1; assay: Antiviral activity against HIV1 3B infected in human CEM cells assessed as virus-induced giant cell formation after 4 days by microscopic analysis; format: functional, organism-based; conditions: Human immunodeficiency virus 1, 3B, CCRF-CEM, 96 h
In short: (§2)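 CEM cells (∼3 × 10^5 cells/cm3) infected with 100 CCID50/mL of HIV-1(IIIB) or HIV-2(ROD), seeded into wells with compound dilutions. Giant cell formation examined microscopically after 4 days at 37 °C.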

[8] = test system: Human immunodeficiency virus 2; assay: Antiviral activity against HIV2 ROD infected in human CEM cells assessed as virus-induced giant cell formation after 4 days by microscopic analysis; format: functional, organism-based; conditions: Human immunodeficiency virus 2, ISOLATE ROD, CCRF-CEM, 96 h; in short: as §2
Human alphaherpesvirus 1 [9] = assay: Antiviral activity against acyclovir-resistant thymidine kinase-deficient Herpes simplex virus 1 KOS infected in HEL cells assessed as inhibition of virus-induced cytopathicity; format: functional, organism-based; conditions: Human alphaherpesvirus 1, KOS
[10] = Cytotoxicity against HEL cells; format: cell-based; conditions: human
Human alphaherpesvirus 2 = assay: Antiviral activity against Herpes simplex virus 2 G infected in HEL cells assessed as inhibition of virus-induced cytopathicity; format: functional, organism-based; conditions: Human alphaherpesvirus 2, strain G
Human alphaherpesvirus 1 [11] = assay: Antiviral activity against Herpes simplex virus 1 KOS infected in HEL cells assessed as inhibition of virus-induced cytopathicity; format: functional, organism-based; conditions: Human alphaherpesvirus 1, KOS
Felid alphaherpesvirus 1 = assay: Antiviral activity against Feline herpesvirus infected in cat CRFK cells assessed as inhibition of virus-induced cytopathicity; format: functional, organism-based; conditions: Felid alphaherpesvirus 1, CRFK
CCRF-CEM [12] = assay: Cytotoxicity against human CEM cells; format: cell-based

For `CC(=O)Nc1ccn([C@H]2CS[C@@H](CO)O2)c(=O)n1`, which IC50 (L1210 [1]) is on record?
Its IC50 is greater than 250 µM.

And the IC50 (L1210 [2])?
Its IC50 is greater than 250 µM.

And the IC50 (CCRF-CEM [3])?
Its IC50 is greater than 250 µM.

What about the IC50 (CCRF-CEM [4]) of the same compound?
Its IC50 is greater than 250 µM.

And the IC50 (HeLa [5])?
Its IC50 is 242 µM.

What about the IC50 (COLO 320) of the same compound?
The IC50 was no less than 250 µM.

What about the IC50 (Caco-2) of the same compound?
The IC50 was greater than 250 µM.

And the IC50 (HeLa [6])?
The IC50 was greater than 250 µM.

With `CCOc1nc(N)nc2c1ncn2[C@@H]1O[C@H](COP(=O)(N[C@H](C)C(=O)OCC(C)(C)C)N[C@H](C)C(=O)OCC(C)(C)C)[C@@H](O)[C@@]1(C)F` as the compound, how does the EC50 (Hepatitis C virus) read?
Its EC50 is 0.23 µM.

And the CC50 (Huh-7)?
The CC50 was greater than 100 µM.

With `C[C@H](NP(=O)(N[C@@H](C)C(=O)OCC(C)(C)C)OC[C@@H]1C=C[C@H](n2cnc3c(NC4CC4)nc(N)nc32)C1)C(=O)OCC(C)(C)C` as the compound, how does the EC50 [7] read?
Its EC50 is 1.5 µM.

What about the IC50 (L1210 [2]) of the same compound?
The IC50 was 48 µM.

What about the EC50 [8] of the same compound?
Its EC50 is 1.2 µM.

And the IC50 (CCRF-CEM [4])?
Its IC50 is 27 µM.

What about the IC50 (HeLa [5]) of the same compound?
The IC50 was 36 µM.

For `C[C@H](NP(=O)(N[C@@H](C)C(=O)OCC(C)(C)C)OC[C@@]1(N=[N+]=[N-])O[C@@H](n2ccc(=O)[nH]c2=O)[C@H](O)[C@@H]1O)C(=O)OCC(C)(C)C`, which EC50 (Hepatitis C virus) is on record?
Its EC50 is 22 µM.

What about the CC50 (Huh-7) of the same compound?
The CC50 was greater than 100 µM.

Which EC50 (Hepatitis C virus) does the source give for `C[C@H](NP(=O)(N[C@@H](C)C(=O)OCC(C)(C)C)OC[C@@]1(N=[N+]=[N-])O[C@@H](n2ccc(N)nc2=O)[C@H](O)[C@@H]1O)C(=O)OCC(C)(C)C` here?
The EC50 was greater than 40 µM.

And the CC50 (Huh-7)?
The CC50 was 72 µM.

With `CCCCCc1ccc(-c2cc3cn([C@H]4C[C@H](O)[C@@H](COP(=O)(N[C@@H](C)C(=O)OCc5ccccc5)N[C@@H](C)C(=O)OCc5ccccc5)O4)c(=O)nc3o2)cc1` as the compound, how does the EC50 (Human alphaherpesvirus 1 [9]) read?
The EC50 was greater than 100 µM.

And the MCC [10]?
Its MCC is greater than 100 µM.

What about the EC50 (Human alphaherpesvirus 2) of the same compound?
Its EC50 is greater than 100 µM.

What about the EC50 (Human alphaherpesvirus 1 [11]) of the same compound?
The EC50 was greater than 100 µM.

And the EC50 (Felid alphaherpesvirus 1)?
Its EC50 is greater than 100 µM.

Which EC50 [7] does the source give for `C[C@H](NP(=O)(N[C@@H](C)C(=O)OCC(C)(C)C)OC[C@@H]1CC[C@H](n2cnc3c(N)ncnc32)O1)C(=O)OCC(C)(C)C` here?
The EC50 was 0.1 µM.

And the IC50 (L1210 [2])?
Its IC50 is 76 µM.

And the CC50 (CCRF-CEM [12])?
Its CC50 is 35 µM.

What about the EC50 [8] of the same compound?
Its EC50 is 0.049 µM.

And the IC50 (CCRF-CEM [4])?
The IC50 was 36 µM.

Which EC50 [7] does the source give for `Cc1cn([C@H]2C[C@H](N=[N+]=[N-])[C@@H](CO)O2)c(=O)[nH]c1=O` [ZIDOVUDINE] here?
The EC50 was 0.012 µM.

What about the CC50 (CCRF-CEM [12]) of the same compound?
Its CC50 is greater than 250 µM.

What about the EC50 [8] of the same compound?
The EC50 was 0.067 µM.

For `Cc1cn([C@H]2C=C[C@@H](COP(=O)(N[C@@H](C)C(=O)OC3CCCCC3)N[C@@H](C)C(=O)OC3CCCCC3)O2)c(=O)[nH]c1=O`, which IC50 (L1210 [1]) is on record?
Its IC50 is 25 µM.

And the EC50 [7]?
Its EC50 is 0.15 µM.

What about the IC50 (L1210 [2]) of the same compound?
Its IC50 is 29 µM.

What about the EC50 [8] of the same compound?
Its EC50 is 0.38 µM.

What about the IC50 (CCRF-CEM [3]) of the same compound?
The IC50 was 54 µM.

What about the IC50 (CCRF-CEM [4]) of the same compound?
Its IC50 is 73 µM.

What about the IC50 (HeLa [5]) of the same compound?
The IC50 was 96 µM.

What about the IC50 (Caco-2) of the same compound?
Its IC50 is 135 µM.

What about the IC50 (HeLa [6]) of the same compound?
The IC50 was 36 µM.

Which results are given for `CC(=O)Nc1ccn([C@H]2CS[C@@H](COP(=O)(N[C@@H](C)C(=O)OCc3ccccc3)N[C@@H](C)C(=O)OCc3ccccc3)O2)c(=O)n1`?
IC50 (CCRF-CEM [4]): 120 µM; IC50 (HeLa [5]): 155 µM; IC50 (COLO 320): > 250 µM; IC50 (Caco-2): ≥ 250 µM

Which results are given for `C[C@H](NP(=O)(N[C@@H](C)C(=O)OCc1ccccc1)OC[C@@H]1C=C[C@H](n2cnc3c(NC4CC4)nc(N)nc32)C1)C(=O)OCc1ccccc1`?
EC50 [7]: 0.56 µM; IC50 (L1210 [2]): 54 µM; EC50 [8]: 1.1 µM; IC50 (CCRF-CEM [4]): 19 µM; IC50 (HeLa [5]): 23 µM

Which results are given for `C[C@H](NP(=O)(N[C@@H](C)C(=O)OCc1ccccc1)OC[C@@]1(N=[N+]=[N-])O[C@@H](n2ccc(N)nc2=O)[C@H](O)[C@@H]1O)C(=O)OCc1ccccc1`?
EC50 (Hepatitis C virus): > 40 µM; CC50 (Huh-7): > 100 µM

With `Cc1cn([C@H]2C=C[C@@H](COP(=O)(N[C@@H](C)C(=O)OCC(C)(C)C)N[C@@H](C)C(=O)OCC(C)(C)C)O2)c(=O)[nH]c1=O` as the compound, how does the IC50 (L1210 [1]) read?
Its IC50 is 23 µM.

And the EC50 [7]?
The EC50 was 0.09 µM.

What about the IC50 (L1210 [2]) of the same compound?
The IC50 was 47 µM.

What about the EC50 [8] of the same compound?
The EC50 was 0.14 µM.

And the IC50 (CCRF-CEM [3])?
The IC50 was 37 µM.

And the IC50 (CCRF-CEM [4])?
Its IC50 is 96 µM.

And the IC50 (HeLa [5])?
Its IC50 is 110 µM.

What about the IC50 (COLO 320) of the same compound?
Its IC50 is 30 µM.

And the IC50 (Caco-2)?
Its IC50 is 174 µM.

What about the IC50 (HeLa [6]) of the same compound?
Its IC50 is 53 µM.

Which EC50 (Human alphaherpesvirus 1 [9]) does the source give for `COC(=O)[C@H](C)NP(=O)(N[C@@H](C)C(=O)OC)OC[C@H]1O[C@@H](n2cnc(C(N)=O)c2N)[C@H](O)[C@@H]1O` here?
The EC50 was greater than 100 µM.

And the MCC [10]?
Its MCC is greater than 100 µM.

What about the IC50 (L1210 [2]) of the same compound?
The IC50 was no less than 250 µM.

What about the IC50 (CCRF-CEM [4]) of the same compound?
The IC50 was greater than 250 µM.

And the EC50 (Human alphaherpesvirus 2)?
The EC50 was greater than 100 µM.

And the IC50 (HeLa [5])?
Its IC50 is greater than 250 µM.

What about the EC50 (Human alphaherpesvirus 1 [11]) of the same compound?
The EC50 was greater than 100 µM.

And the EC50 (Felid alphaherpesvirus 1)?
The EC50 was greater than 100 µM.

And the IC50 (HeLa [6])?
Its IC50 is greater than 250 µM.

Which EC50 [7] does the source give for `Nc1nc(NC2CC2)c2ncn([C@H]3C=C[C@@H](CO)C3)c2n1` [ABACAVIR] here?
Its EC50 is 23 µM.

What about the IC50 (L1210 [2]) of the same compound?
Its IC50 is greater than 250 µM.

And the CC50 (CCRF-CEM [12])?
Its CC50 is greater than 250 µM.

What about the EC50 [8] of the same compound?
Its EC50 is 18 µM.

And the IC50 (CCRF-CEM [4])?
Its IC50 is greater than 250 µM.

And the IC50 (HeLa [5])?
Its IC50 is 170 µM.
